5HT1a ag: agonists of human 5-HT1a serotonin receptor | activation, % at 10 µM | AID 567 | actives 0.56% (n = 65,000) | P08908 | CHO 5-HT1a Ga15 NFAT-bla reporter, FRET ratio; 0% basal, 100% maximal reference agonist;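 active means activation above the screen-wide mean activation plus 3 SD, cut at about 19% in these data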;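 further: 0% = DMSO wells and 100% = 5-CT at EC100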
Target sequence (P08908 whole entry, looked up): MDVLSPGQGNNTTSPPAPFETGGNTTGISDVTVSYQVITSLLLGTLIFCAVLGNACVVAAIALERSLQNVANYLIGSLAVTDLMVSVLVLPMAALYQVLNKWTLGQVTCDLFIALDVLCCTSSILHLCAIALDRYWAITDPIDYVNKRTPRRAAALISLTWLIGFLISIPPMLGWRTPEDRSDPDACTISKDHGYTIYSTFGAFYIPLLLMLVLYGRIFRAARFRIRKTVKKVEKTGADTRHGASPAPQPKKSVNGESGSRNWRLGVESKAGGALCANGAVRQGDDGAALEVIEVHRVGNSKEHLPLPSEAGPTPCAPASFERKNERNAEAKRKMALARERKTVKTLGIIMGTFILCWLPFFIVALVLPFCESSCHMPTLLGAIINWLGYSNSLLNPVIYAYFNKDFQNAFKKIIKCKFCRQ
5HT1a antag: blocks the human serotonin 5-HT1a receptor; P08908; CHO 5-HT1a Ga15 NFAT-bla reporter, antagonist mode; inhibition, % at 10 µM; actives 0.68% (n = 62,000); AID 612;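 active means inhibition above the mean of all tested compounds plus 3 SD, cut at about 43% in these data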;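 further: receptor stimulated by 5-CT agonist at 100 nM near EC80; beta-lactamase reporter measured by ratiometric fluorescence of a cleavable substrate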
5HT1E ag: activates the human 5-HT1E serotonin receptor | CHO 5-HT1E Ga15 NFAT-bla reporter, FRET; 0% DMSO wells, 100% control agonist wells | activation, % at 6 µM | actives 0.69% (n = 65,000) | AID 574;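 active means activation above a set limit, the screen-wide mean activation plus 3 SD, cut at about 8.5% in these data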;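 further: 100% = positive control agonist at 1 µM giving full maximal response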
HTR1E antagonist: 5-HT1E (human) receptor antagonism; P28566; CHO 5-HT1E Ga15 NFAT-bla reporter, FRET, antagonist; inhibition, % at 6 µM; actives 0.99% (n = 65,000); AID 571;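 active means inhibition above a set limit, the mean inhibition across every tested compound plus 3 SD, cut at about 29% in these data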;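 further: signal is the 460 over 535 nm emission ratio of beta-lactamase substrate; 0% = agonist plus DMSO wells and 100% = wells without agonist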
S1P3 ag: activates the human S1P3 receptor; Q99500; activation, % at 4.5 µM; S1P3 NFAT-BLA reporter cells, agonism, FRET ratio; relative to 1 µM S1P, basal subtracted; actives 0.1% (n = 60,000);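 active means activation above the screen-wide mean plus 3 SD, cut at about 4.5% in these data, passing the limit was not always enough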
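Assay system: CHO cells stably expressing human S1P3, Gα16 and NFAT-β-lactamase reporter. Timing: overnight plating, 4 h compound 37 °C, 2 h substrate RT. Signal: β-lactamase FRET emission ratio 460/535 nm. Measure: percent activation versus median 1 µM S1P response, basal-subtracted, per plate. Repeats: primary screen single test, confirmation screen in triplicate.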
S1P1 ag pot: agonists and agonism potentiators of human S1P1 receptor; activation, % at 9.5 µM; AID 449; actives 0.57% (n = 56,000); P21453; S1P1 CRE-bla cells, forskolin, beta-lactamase FRET, potentiator mode; S1P1 agonist co-added at EC20, 2 nM; 100% = saturating reference agonist, 0% = basal;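 active means activation above a cutoff set at the mean activation of all tested compounds plus 3 SD, cut at about 54% in these data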;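 further: forskolin at 4 µM as EC80 and the EC20 agonist is SEW2871; 100% = SEW2871 at its EC100 plus forskolin at EC80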
Active calls of the source: *. The list is not random: actives were taken first. Their share in the collection is about 3%.

For COc1cc2c(cc1OC)CN(C(=O)COc1ccc(C#N)cc1)CC2 the results were 5HT1a ag -2, 5HT1a antag -2, 5HT1E ag 0, HTR1E antagonist -2, S1P3 ag 0 and S1P1 ag pot -33.
`CC(C)(C)C1CCC2(CC1)C(C#N)=C(SCC(=O)Nc1ccccc1)NC(=O)C2C#N` (configuration not stated) gave 5HT1a ag 9, 5HT1E ag 1, HTR1E antagonist 8, S1P3 ag -4 and S1P1 ag pot 79*.
For C=CCn1c(SCC(=O)Nc2sccc2C(N)=O)nc2sc(C)c(C)c2c1=O the results were 5HT1a ag 6, 5HT1a antag -1, 5HT1E ag 1, HTR1E antagonist 33*, S1P3 ag 2 and S1P1 ag pot -35.
O=C(CN1C(=O)CSC1=O)Nc1ccccc1N1CCOCC1 was read as 5HT1a ag -4, 5HT1a antag 8, 5HT1E ag 10*, HTR1E antagonist 8, S1P3 ag -1 and S1P1 ag pot 2.
C=CCOC(=O)c1[nH]c2c(c1C)C(=O)CC(c1ccco1)C2 (configuration not stated) was read as 5HT1a ag -3, 5HT1a antag 51*, 5HT1E ag 0, HTR1E antagonist 76*, S1P3 ag -1 and S1P1 ag pot 2.
`Cc1cc(C)cc(-c2nc(-c3ccncc3)no2)c1` gave 5HT1a ag -2, 5HT1a antag -4, 5HT1E ag 0, HTR1E antagonist -7, S1P3 ag -1 and S1P1 ag pot 105*.
`Cc1cc(O)c(C(C)C)cc1NS(=O)(=O)c1ccccc1` gave 5HT1a ag -2, 5HT1a antag 8, 5HT1E ag -1, HTR1E antagonist -1, S1P3 ag 0 and S1P1 ag pot -18.
Screening O=C(NC(=O)N1CCN(c2cccc(Cl)c2)CC1)c1ccccc1 returned 5HT1a ag 3, 5HT1a antag 12, 5HT1E ag 14*, HTR1E antagonist 8, S1P3 ag -1 and S1P1 ag pot 21.
O=C1C2C(C(=O)N1Cc1cccnc1)C1C=CC2C12CC2 (configuration not stated) was read as 5HT1a ag 6, 5HT1a antag 3, 5HT1E ag 0, HTR1E antagonist 9 and S1P3 ag 0.
`CN(C)CCCN1c2ccccc2Sc2ccc(Cl)cc21` gave 5HT1a ag 1, 5HT1E ag 8.7*, HTR1E antagonist -7, S1P3 ag -2 and S1P1 ag pot -6.
For Cc1ccccc1-n1c(SC(C)C(N)=O)nnc1-c1cccnc1 (configuration not stated) the results were 5HT1a ag 0, 5HT1a antag 1, 5HT1E ag 27*, HTR1E antagonist 5, S1P3 ag 0 and S1P1 ag pot -24.
Screening O=S(=O)(Cc1ccc(Cl)cc1)N1CCCC1 returned 5HT1a ag -2, 5HT1a antag -4, 5HT1E ag -1, HTR1E antagonist 2, S1P3 ag -2 and S1P1 ag pot -10.
Screening COC(=O)C1=C(C)NC(=O)NC1c1ccc(OCC(=O)N2CCCCC2)cc1 (configuration not stated) returned 5HT1a ag 0, 5HT1a antag -11, 5HT1E ag 0, HTR1E antagonist 4, S1P3 ag 0 and S1P1 ag pot 6.
Screening [O-][n+]1onc2c1CCc1c-2nn(-c2ccccc2Cl)[n+]1[O-] returned 5HT1a ag -5, 5HT1a antag 60*, 5HT1E ag 0, HTR1E antagonist 34*, S1P3 ag -2 and S1P1 ag pot 29.
For Cn1c(=O)oc2cc(S(=O)(=O)N3CCN(c4ccccn4)CC3)ccc21 the results were 5HT1a ag 35*, 5HT1a antag -1, 5HT1E ag 1, HTR1E antagonist -13, S1P3 ag 0 and S1P1 ag pot -32.
`CC(C)(C)c1cccc(/C=N/O)c1O` gave 5HT1a ag 2, 5HT1E ag 0, HTR1E antagonist 30*, S1P3 ag -2 and S1P1 ag pot -20.
Screening O=S1(=O)C=C(Sc2nnc(-c3ccccc3)o2)c2ccccc21 returned 5HT1a ag -5, 5HT1a antag 104*, 5HT1E ag -2, HTR1E antagonist 106*, S1P3 ag 0 and S1P1 ag pot 107*.
For COCCOC(=O)c1[nH]c2c(c1C)C(=O)CC(c1cc(OC)ccc1OC)C2 (configuration not stated) the results were 5HT1a ag 0, 5HT1a antag 27, 5HT1E ag 0, HTR1E antagonist 22, S1P3 ag -1 and S1P1 ag pot 7.
`COc1cccc(C(=O)Nc2ccc(C(=O)O)cc2)c1` gave 5HT1a ag -2, 5HT1a antag 2, 5HT1E ag 0, HTR1E antagonist 5, S1P3 ag 0 and S1P1 ag pot -17.
CSC1=NCCN1C(=O)c1ccc2c(c1)OCO2 was read as 5HT1a ag 0, 5HT1a antag 0, 5HT1E ag 0, HTR1E antagonist 2, S1P3 ag -1 and S1P1 ag pot -6.
For Cc1ccccc1-n1c(SCC(=O)c2cc(C)n(C)c2C)nnc1-c1ccncc1 the results were 5HT1a ag -1, 5HT1a antag -13, 5HT1E ag 0, HTR1E antagonist 5, S1P3 ag 1 and S1P1 ag pot 61.
For Cc1cc(NC(=O)CCC2CCCC2)no1 the results were 5HT1a ag 1, 5HT1a antag -8, 5HT1E ag 0, HTR1E antagonist 4, S1P3 ag 0 and S1P1 ag pot -8.
CCOC(=O)c1nnn(-c2nonc2N)c1CSc1ccc(C)cc1 was read as 5HT1a ag -2, 5HT1a antag 18, 5HT1E ag 0, HTR1E antagonist 28, S1P3 ag -1 and S1P1 ag pot -6.
`CCC(C)C1C(C#N)=C(N)Oc2n[nH]c(C)c21` (configuration not stated) gave 5HT1a ag -1, 5HT1a antag 14, 5HT1E ag 0, HTR1E antagonist 39*, S1P3 ag 0 and S1P1 ag pot 29.
For COc1ccc(-c2cn3c(C)c(C(=O)N4CCCc5ccccc54)sc3n2)cc1 the results were 5HT1a ag 0, 5HT1a antag 4, 5HT1E ag 1, HTR1E antagonist 21, S1P3 ag -2 and S1P1 ag pot 70*.
CCC1CCCCN1C(=O)CSc1nnc(CNC(=O)COc2ccc(Cl)cc2)o1 (configuration not stated) was read as 5HT1a ag 0, 5HT1a antag 2, 5HT1E ag -1 and HTR1E antagonist 3.
O=C(CC1(O)C(=O)N(Cc2ccccc2)c2ccccc21)c1ccncc1 (configuration not stated) was read as 5HT1a ag -4, 5HT1a antag -3, 5HT1E ag 0, HTR1E antagonist -5, S1P3 ag -2 and S1P1 ag pot 10.

Bioassay records as filed in PubChem.
